The text below walks through data of ChEMBL document CHEMBL1158602, “Dihydro-pyrano[2,3-b]pyridines and tetrahydro-1,8-naphthyridines as CB1 receptor inverse agonists: synthesis, SAR and biological evaluation” (Bioorg Med Chem Lett, 2010).

The target in one data set is Cannabinoid receptor 1 (Homo sapiens, UniProt P21554). The experiment in a line: Binding affinity to human CB1 receptor.
In a further data set the target is Cannabinoid receptor 2 (Homo sapiens, UniProt P34972). The data set can be described thus: Binding affinity to human CB2 receptor.
Chain of Cannabinoid receptor 2 (P34972 whole entry): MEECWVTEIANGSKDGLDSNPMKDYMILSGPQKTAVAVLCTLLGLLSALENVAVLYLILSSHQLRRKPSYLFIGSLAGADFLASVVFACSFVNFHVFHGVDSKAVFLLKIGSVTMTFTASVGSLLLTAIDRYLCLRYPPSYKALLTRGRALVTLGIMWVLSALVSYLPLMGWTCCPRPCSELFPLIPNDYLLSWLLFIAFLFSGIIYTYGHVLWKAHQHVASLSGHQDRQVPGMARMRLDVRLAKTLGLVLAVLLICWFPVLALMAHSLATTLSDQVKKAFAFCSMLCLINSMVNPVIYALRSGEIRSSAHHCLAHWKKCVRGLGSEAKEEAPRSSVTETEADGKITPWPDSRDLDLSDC
Data set [1] in a line: Oral bioavailability in rat at 1 mg/kg, iv after 4 hrs. As to conditions: in vivo. It counts as ADME, organism-based.
The nature of data set [2]: Half life in rat at 1 mg/kg, iv after 4 hrs. It counts as ADME, organism-based. The arrangement: dose 1 mg/kg, route intravenous. As to conditions: in vivo.
Data set [3] can be described thus: Clearance in rat plasma at 1 mg/kg, iv after 4 hrs. The arrangement: dose 1 mg/kg, route intravenous. The data set is classed as ADME, organism-based.
Data set [4] is described as follows: Drug level in rat brain at 1 mg/kg, iv after 4 hrs. The data set is classed as ADME, organism-based. The arrangement: dose 1 mg/kg, route intravenous. As to conditions: read-out: Drug uptake. The method in brief: (§1)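 Rats given 1 mg/kg intravenously; brain and plasma drug concentrations measured 4 h after dosing, and the brain/plasma ratio taken from these levels.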

The nature of data set [5]: Drug level in rat plasma at 1 mg/kg, iv after 4 hrs. It counts as ADME, organism-based. The arrangement: dose 1 mg/kg, route intravenous. As to conditions: read-out: Drug uptake. The method in brief:
as §1

The nature of data set [6]: Ratio of drug level in brain to plasma in rat at 1 mg/kg, iv after 4 hrs. As to conditions: brain and plasma. The arrangement: dose 1 mg/kg, route intravenous. The data set is classed as ADME, organism-based. The method in brief: as §1
Data set [7] concerns Rattus norvegicus. The experiment in a line: Toxicity in diet-induced obese rat assessed as change in body weight at 3 mg/kg, po after 18 hrs (RVb = 10 g). It counts as organism-based. The arrangement: dose 3 mg/kg, route oral. As to conditions: in vivo.
Data set [8] deals with Rattus norvegicus. The data set can be described thus: Toxicity in diet-induced obese rat assessed as suppression in food intake at 3 mg/kg, po after 18 hrs. As to conditions: in vivo. It counts as organism-based. The arrangement: dose 3 mg/kg, route oral.
For data set [9], the system named is Rattus norvegicus. The experiment in a line: Toxicity in diet-induced obese rat assessed as change in body weight at 3 mg/kg, po after 18 hrs (RVb = 7 g). The arrangement: dose 3 mg/kg, route oral. The data set is classed as organism-based. As to conditions: in vivo. The method in brief: (§2)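 Diet-induced obese rats dosed orally at 3 mg/kg and monitored for 18 h (overnight); body weight change and food intake compared with vehicle-treated animals.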

Data set [10] concerns Rattus norvegicus. The experiment in a line: Toxicity in diet-induced obese rat assessed as change in body weight at 3 mg/kg, po after 18 hrs (RVb = 6 g). The arrangement: dose 3 mg/kg, route oral. As to conditions: in vivo. It counts as organism-based. The method in brief:
as §2

In data set [11] the target is Voltage-gated inwardly rectifying potassium channel KCNH2 (Homo sapiens, UniProt Q12809).
Chain of Voltage-gated inwardly rectifying potassium channel KCNH2 (Q12809 whole entry): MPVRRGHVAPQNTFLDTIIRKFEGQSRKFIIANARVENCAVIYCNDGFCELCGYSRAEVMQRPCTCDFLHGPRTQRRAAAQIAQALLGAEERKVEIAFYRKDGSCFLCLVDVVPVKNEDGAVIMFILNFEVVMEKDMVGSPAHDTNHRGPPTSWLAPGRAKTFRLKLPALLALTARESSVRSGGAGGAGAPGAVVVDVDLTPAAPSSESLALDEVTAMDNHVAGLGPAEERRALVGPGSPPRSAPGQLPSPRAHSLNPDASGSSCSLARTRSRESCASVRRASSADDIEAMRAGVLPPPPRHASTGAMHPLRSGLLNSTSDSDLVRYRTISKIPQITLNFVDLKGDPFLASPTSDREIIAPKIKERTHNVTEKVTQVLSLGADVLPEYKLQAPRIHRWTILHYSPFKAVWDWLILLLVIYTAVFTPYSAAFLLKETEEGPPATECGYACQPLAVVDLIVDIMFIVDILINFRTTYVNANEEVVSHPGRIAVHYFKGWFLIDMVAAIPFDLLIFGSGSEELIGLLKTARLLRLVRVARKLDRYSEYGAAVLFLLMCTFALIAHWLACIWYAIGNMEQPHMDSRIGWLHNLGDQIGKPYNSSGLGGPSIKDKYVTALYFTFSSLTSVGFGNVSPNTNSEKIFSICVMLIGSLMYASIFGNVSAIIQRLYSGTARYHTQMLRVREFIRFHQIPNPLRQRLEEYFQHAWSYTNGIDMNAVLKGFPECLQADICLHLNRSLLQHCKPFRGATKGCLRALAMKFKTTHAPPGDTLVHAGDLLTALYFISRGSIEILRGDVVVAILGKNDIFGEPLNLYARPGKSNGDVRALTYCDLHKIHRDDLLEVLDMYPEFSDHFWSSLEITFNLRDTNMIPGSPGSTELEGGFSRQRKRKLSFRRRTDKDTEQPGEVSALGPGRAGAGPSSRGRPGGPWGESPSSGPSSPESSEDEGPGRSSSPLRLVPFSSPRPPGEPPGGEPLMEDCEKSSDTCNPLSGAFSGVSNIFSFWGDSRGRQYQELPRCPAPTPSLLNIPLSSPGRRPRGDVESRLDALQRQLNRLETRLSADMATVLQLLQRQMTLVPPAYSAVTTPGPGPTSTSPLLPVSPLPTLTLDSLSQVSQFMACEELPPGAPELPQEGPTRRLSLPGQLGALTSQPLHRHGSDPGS
Data set [12] concerns Rattus norvegicus. The experiment in a line: Toxicity in diet-induced obese rat assessed as change in body weight at 3 mg/kg, po after 18 hrs (RVb = 5 g). It counts as organism-based. The arrangement: dose 3 mg/kg, route oral. As to conditions: in vivo.
Data set [13] concerns the target GABA-A receptor; agonist GABA site. The experiment in a line: Partial agonist activity at human GABAA receptor. The data set is classed as functional.
Data set [14] concerns the target GABA-A receptor; agonist GABA site (Homo sapiens) (UniProt P14867+P47870+P28472+P48169+P34903+P18505+P47869+P31644+Q16445). The experiment in a line: Partial agonist activity at human GABAA receptor at 3 uM. The data set is classed as functional.

Chain of Cannabinoid receptor 1 (P21554 whole entry): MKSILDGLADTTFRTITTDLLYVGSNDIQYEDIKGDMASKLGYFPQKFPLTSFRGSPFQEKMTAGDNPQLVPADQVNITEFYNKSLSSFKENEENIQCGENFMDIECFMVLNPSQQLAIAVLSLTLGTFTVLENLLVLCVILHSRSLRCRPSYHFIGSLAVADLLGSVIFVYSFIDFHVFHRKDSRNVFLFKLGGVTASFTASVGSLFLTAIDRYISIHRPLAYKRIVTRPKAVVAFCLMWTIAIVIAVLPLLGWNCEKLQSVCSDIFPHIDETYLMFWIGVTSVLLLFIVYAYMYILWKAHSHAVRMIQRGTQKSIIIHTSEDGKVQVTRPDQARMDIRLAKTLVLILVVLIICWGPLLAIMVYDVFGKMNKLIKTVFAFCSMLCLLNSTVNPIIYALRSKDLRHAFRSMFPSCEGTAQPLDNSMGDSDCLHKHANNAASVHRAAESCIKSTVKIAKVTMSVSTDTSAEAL

As for `O=C(CO)NC1CC2(CCCCC2)Oc2nc(-c3ccccc3Cl)c(-c3ccc(Cl)cc3)cc21` (racemic), the concentration for half-maximal inhibition (IC50) (commonly the concentration that gives 50% inhibition) on Cannabinoid receptor 1 came to 0.3 nM; on Cannabinoid receptor 2, 4200 nM. Besides, the bioavailability (as a rule, the share of a dose that reaches the circulation, judged against a reference dose that is usually intravenous) in [1] was determined as 13%. Besides, the half-life (commonly how long it takes for the measured level to halve) in data set [2] is 48 min. For the same compound, the clearance – broadly, a measure of how efficiently the substance is removed, as volume per time – in data set [3] was 34 mL/min/kg. Further, the concentration at 4 h in [4] was 27 nM; in data set [5], 16 nM. In addition, the partition ratio (Kp) (as a rule, tissue or fluid exposure divided by exposure in the circulation) at 4 h in data set [6] stood at 1.7.

Take `C[C@H](NC(=O)C(C)(C)Oc1ccc(C(F)(F)F)cn1)[C@@H](Cc1ccc(Cl)cc1)c1cccc(C#N)c1` [TARANABANT]: the Activity is -10 g in the data set with Rattus norvegicus [7] and 49% in the data set on Rattus norvegicus [8].

`C[C@@H](O)C(=O)NC1CC(C)(C)Oc2nc(-c3ccc(Cl)cc3Cl)c(-c3ccc(Cl)cc3)cc21` (single isomer, unassigned): the bioavailability in data set [1] is 100%. In data set [2], this compound had a half-life of 474 min. The same compound had a clearance in [3] of 4 mL/min/kg. Also, the concentration at 4 h in data set [4] is 122 nM; in data set [5] it was 321 nM. The concentration ratio (Kp) at 4 h in data set [6] is 0.38.

Take `CC(C)(O)C(=O)NC1CC2(CCCCC2)Oc2nc(-c3ccccc3Cl)c(-c3ccc(Cl)cc3)cc21` (single isomer, unassigned; enantiomer 1) [N-(7'-(2-CHLOROPHENYL)-6'-(4-CHLOROPHENYL)-3',4'-DIHYDROSPIRO[CYCLOHEXANE-1,2'-PYRANO[2,3-B]PYRIDINE]-4'-YL)-2-HYDROXY-2-METHYLPROPANAMIDE (ENANTIOMERIC MIX)]: the half-maximal inhibitory concentration (IC50) at Cannabinoid receptor 1 is 0.7 nM; at Cannabinoid receptor 2, 3200 nM. Further, the Activity is on record as 3 g in the data set on Rattus norvegicus [9] and 28% with Rattus norvegicus [8]. Further, the bioavailability in data set [1] was found to be 6%. In data set [2], the half-life is 114 min. The clearance in data set [3] came out at 62 mL/min/kg. Further, the values for the concentration at 4 h in data set [4] and in [5] were 116 nM and 3500 nM, respectively. The Kp at 4 h in [6] was found to be 3.5.

`CN1c2nc(-c3ccc(Cl)cc3Cl)c(-c3ccc(Cl)cc3)cc2C(C(=O)NCO)CC1(C)C` (single isomer, unassigned; enantiomer 1) [6-(4-CHLOROPHENYL)-7-(2,4-DICHLOROPHENYL)-N-(HYDROXYMETHYL)-1,2,2-TRIMETHYL-1,2,3,4-TETRAHYDRO-1,8-NAPHTHYRIDINE-4-CARBOXAMIDE (ENANTIOMERIC MIX)]: the IC50 on Cannabinoid receptor 1 was found to be 3.7 nM; on Cannabinoid receptor 2, 801 nM; in data set [11] it was 40 nM. Besides, the Activity in the data set on Rattus norvegicus [10] is -8 g; in the data set on Rattus norvegicus [8] it was 55%. The bioavailability in [1] was found to be 25%. For the same compound, the half-life in data set [2] was 252 min. In data set [3], the clearance was determined as 12 mL/min/kg. Further, the concentration at 4 h in data set [4] came to 76 nM; in data set [5], 380 nM. Besides, the Kp at 4 h in data set [6] came out at 0.88.

As to `CC1(C)CC(NC(=O)CCO)c2cc(-c3ccc(Cl)cc3)c(-c3ccc(Cl)cc3Cl)nc2O1` (single isomer, unassigned; enantiomer 1) [N-(6-(4-CHLOROPHENYL)-7-(2,4-DICHLOROPHENYL)-2,2-DIMETHYL-3,4-DIHYDRO-2H-PYRANO[2,3-B]PYRIDIN-4-YL)-3-HYDROXYPROPANAMIDE (ENANTIOMERIC MIX)], the results for the IC50 (on Cannabinoid receptor 1; at Cannabinoid receptor 2; in [11]) were 1.7 nM, 2460 nM and 380 nM, respectively. Further, the Activity is on record as -11 g in the data set on Rattus norvegicus [12] and 48% with Rattus norvegicus [8]. In addition, the bioavailability in [1] came to 85%. The compound further had a half-life in [2] of 780 min. In addition, the clearance in [3] was 3 mL/min/kg.

Turning to `CC(C)(O)C(=O)c1oc2nc(-c3ccc(Cl)cc3Cl)c(-c3ccc(Cl)cc3)cc2c1NC(=O)CO`, the EC50 (usually the midpoint of the concentration-response curve) in data set [13] is 700 nM. In addition, the Emax – broadly, the maximal effect, on the per cent scale that the assay sets – in data set [14] is 18%.
